Measurements gathered from unrelated publications.
Protocols differ between the studies behind these lines.
JAK1: Tyrosine-protein kinase JAK1 (JAK1, Homo sapiens, UniProt P23458)
JAK1 JH1: Tyrosine-protein kinase JAK1, JH1 (JAK1, Homo sapiens, UniProt P23458)
JAK1 JH2: Tyrosine-protein kinase JAK1, JH2 (JAK1, Homo sapiens, UniProt P23458)

Compound | target | test | setting | measurement | value
COc1cc2ncnc(Nc3ccc(Oc4ccccc4)c(C)c3C)c2cc1OC | JAK1 | enzyme activity, inhibitor | 1 µM | inhibition | -4%
C[C@H](c1cccc(C#N)c1)n1cc(Cl)cc(C(N)=O)c1=N | JAK1 JH1 | cell-free assay, competition with immobilised ligand | 1 µM | remaining binding | 57%
CN(CCCC(F)(F)F)c1nccc(-c2cnn3ncccc23)n1 | JAK1 | binding | 1 µM | remaining binding | 100%
CC/C(=N\NC(=O)NCc1cccc(O)c1)c1ccc(O)c(C)c1O | JAK1 | enzyme activity, inhibitor | 0.1 µM | inhibition | 3.4%
Cc1ccc(C(=O)NCc2ccsc2)cc1C#Cc1cn(C(C)C)c2ncnc(N)c12 | JAK1 JH1 | enzyme activity, inhibitor | 1 µM | activity vs control | 94%
O=C(CSc1nc2nccnc2c(=O)n1CCc1ccccc1)Nc1nccs1 | JAK1 | enzyme activity, inhibitor | 10 µM | inhibition | 1%
COc1cc2ncnc(Nc3ccc(F)c(Cl)c3)c2cc1OCCCN1CCOCC1 | JAK1 | cell-free assay | 0.5 µM | remaining signal | 102%
O=C(Nc1cnn(-c2csc(C(=O)NC3COC3)c2)c1)Nc1ccccc1Cl | JAK1 | enzyme activity, inhibitor | 5 µM | remaining activity | 98.7%
CCOC(=O)c1cc2cc(-c3cc(C(=O)NCc4ccc(C(=O)O)cc4)nn3C)ccc2[nH]1 | JAK1 JH1 | cell-free assay, competition with immobilised ligand | 0.1 µM | remaining binding | 100%
CN(C)C1CCN(CC#Cc2nn(C3CCCC3)c3nc(NCc4ccccc4)ncc23)C1 (stereo not drawn) | JAK1 | enzyme activity, inhibitor, FRET | 10 µM | inhibition | 2%
O=C(N1CCS(=O)(=O)CC1)N1C[C@H](c2ccc(OC(F)(F)F)cc2)C[C@H](c2nc(C3CC3)no2)C1 | JAK1 JH2 | cell-free assay, competition with immobilised ligand | 1 µM | remaining binding | 100%
N[C@H]1CCN(c2nccc(-c3cnn4ncccc34)n2)C1 | JAK1 | binding | 1 µM | remaining binding | 60%
CCN(CC)CCNC(=O)c1c(C)[nH]c(/C=C2\C(=O)Nc3ccc(F)cc32)c1C | JAK1 | cell-free assay | 0.5 µM | remaining signal | 71.9%
CS(=O)(=O)N1CCCC(NC(=O)[C@H](CCC2CCCCC2)NC(=O)c2ccc(CNc3ncnc4c3nnn4-c3ccccc3)cc2)C1 (stereo partly drawn) | JAK1 JH2 | cell-free assay, competition with immobilised ligand | 0.1 µM | remaining binding | 89%
O=C1Nc2ccc(Cl)cc2C1=Cc1cc(Cl)c(O)c(Cl)c1 | JAK1 | cell-free assay | 0.5 µM | remaining signal | 103%
CC(=O)N1CCC(c2ccc(C(=O)NC(=N)N)cc2C(F)(F)F)CC1 | JAK1 JH2 | cell-free assay, competition with immobilised ligand | 1 µM | remaining binding | 100%
CN(c1nccc(-c2cnn3ncccc23)n1)C1CC1 | JAK1 | binding | 1 µM | remaining binding | 100%
CS(=O)(=O)c1cc(C2(NC(=O)c3cncc4c3cnn4-c3ccc(F)cc3)CC2)ccn1 | JAK1 JH1 | cell-free assay, competition with immobilised ligand | 1 µM | remaining binding | 96%
C=CC(=O)Nc1cc(Nc2nccc(Nc3cc(Cl)c(F)cc3C(C)(C)O)n2)c(OC)cc1N1CC[C@@H](N(C)C)C1 | JAK1 | enzyme activity, inhibitor | 1 µM | inhibition | 6%
CN([C@@H]1CCc2c(CC(=O)O)c3cc(S(C)(=O)=O)ccc3n2C1)S(=O)(=O)c1ccc(F)cc1 | JAK1 JH2 | cell-free assay, competition with immobilised ligand | 1 µM | remaining binding | 94%
CC(C)(C)c1nc2c(s1)c1nc(N)ncc1c1ccc(NS(=O)(=O)c3c(F)cccc3F)c(F)c12 | JAK1 | enzyme activity, inhibitor, radiometric | 1 µM | remaining activity | 90%
